# FXIIa inh 1536 = factor XIIa (human) inhibition | purified FXIIa, Boc-QGR-AMC fluorogenic substrate, 2 h | inhibition, % at 5 µM | 220,000 compounds, 0.3% hits | AID 800; in the data active means inhibition above about 40%;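 further: 0% = enzyme with no compound and 100% = blank without enzyme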
# FXIa inh = blocks human coagulation factor XIa protease activity. inhibition, % at 5 µM. 220,000 compounds, 0.14% hits. purified FXIa, Boc-Glu-Ala-Arg-AMC fluorogenic substrate;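 active means inhibition of at least 40%; inactive means inhibition below 40%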;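 further: fluorescence of freed AMC excited at 355 nm; 0% = enzyme without compound and 100% = no enzyme blank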
# Thrombin inh = inhibitors of human thrombin; alpha-thrombin, Boc-VPR-AMC fluorogenic substrate cleavage; inhibition, % at 5 µM; 220,000 compounds, 0.26% hits;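 active means inhibition at or above 40%; inactive means inhibition below 40%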;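 further: 0% = enzyme with no compound and 100% = wells without enzyme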
#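 System – human alpha-thrombin protein · Reagent – Boc-VPR-AMC substrate, 15 µM final · Compound – 5 µM single dose in 0.2% DMSO · Schedule – reaction at room temperature · Technique – AMC fluorescence at 355 nm excitation and 460 nm emission · Read-out basis – % inhibition relative to enzyme controls and enzyme-free blanks · Control set – no-compound enzyme wells and no-enzyme blanks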
# AHR act = activators of human aryl hydrocarbon receptor; 320,000 compounds, 2.5% hits; AHR-responsive luciferase reporter cells, luminescence; P35869; activation, % at 5 µM; in the data active means activation above about 47%;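 further: 0% = vehicle wells and 100% = reference agonist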
# Target sequence (P35869 whole entry, looked up): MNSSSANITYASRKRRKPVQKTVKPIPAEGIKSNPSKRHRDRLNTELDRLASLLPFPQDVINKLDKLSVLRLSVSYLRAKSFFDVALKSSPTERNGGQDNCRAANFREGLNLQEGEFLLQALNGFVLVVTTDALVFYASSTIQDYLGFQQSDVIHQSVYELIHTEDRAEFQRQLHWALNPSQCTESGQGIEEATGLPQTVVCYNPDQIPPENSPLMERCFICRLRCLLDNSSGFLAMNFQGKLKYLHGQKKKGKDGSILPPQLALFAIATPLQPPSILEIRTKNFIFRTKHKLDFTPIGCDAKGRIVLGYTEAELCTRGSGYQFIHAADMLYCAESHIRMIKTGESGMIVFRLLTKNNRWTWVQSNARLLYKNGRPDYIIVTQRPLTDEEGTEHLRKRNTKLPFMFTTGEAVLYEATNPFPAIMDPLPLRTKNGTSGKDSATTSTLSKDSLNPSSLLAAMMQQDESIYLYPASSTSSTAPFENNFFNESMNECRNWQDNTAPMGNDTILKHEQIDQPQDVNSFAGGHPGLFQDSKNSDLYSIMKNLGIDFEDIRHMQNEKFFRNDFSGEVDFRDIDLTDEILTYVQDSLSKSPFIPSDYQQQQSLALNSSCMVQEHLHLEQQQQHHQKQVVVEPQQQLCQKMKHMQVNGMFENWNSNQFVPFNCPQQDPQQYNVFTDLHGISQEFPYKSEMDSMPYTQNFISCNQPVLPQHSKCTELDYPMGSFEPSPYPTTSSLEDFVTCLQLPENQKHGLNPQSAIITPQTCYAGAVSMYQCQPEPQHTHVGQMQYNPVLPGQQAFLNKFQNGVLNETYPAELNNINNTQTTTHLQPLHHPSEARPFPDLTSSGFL
# KLK5 inh = kallikrein 5 (human) inhibition; Q9Y337; inhibition, % at 5 µM; recombinant hK5, fluorogenic AMC substrate cleavage; 210,000 compounds, 0.59% hits;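 active means inhibition of 40% or more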;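 further: 0% = enzyme controls without compound and 100% = no-enzyme blanks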
# STAT3 activator = activators of IL-6 induced STAT3 signaling | U3A cells, IL-6 STAT3-luciferase reporter, luminescence; 100% = signal with IL-6 EC80 alone | activation (% of control), % at 5.6 µM | 190,000 compounds, 0.91% hits | AID 871;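 active means activation above the screen-wide mean of compound activation plus 3 SD, cut at about 130% in these data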;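 further: 0% = background luminescence of wells with medium and substrate only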
#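 Test system: human U3A cells carrying STAT3-luciferase construct; control set: IL-6-only wells as 100% reference; timing: compound pre-incubation 1 h before IL-6, then 6 h stimulation at 37 °C; also added: IL-6 stimulus at 33 ng/mL final; evaluation: % activation versus median of IL-6-stimulated wells; detection: reporter luminescence signal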
# Starred values were filed as active, the others as inactive; i = inactive; nt = no result given. Rows were chosen to be rich in hits. Some 3.5% of all compounds tested hit in one or more screens of this group.
SMILES,FXIIa inh 1536,FXIa inh,Thrombin inh,AHR act,KLK5 inh,STAT3 activator
O=C(c1ccccc1)N1CCCCCC1,13,10,1,-2,-2,87
COc1c2c(c(C)c3c1C(=O)OC3)O[C@@]1(C)CC[C@@]3(O)C(C)(C)OC(=O)CC[C@]3(C)[C@H]1C2,8,3,4,3,3,nt
COc1ccc(N(CCN2C(=O)c3ccccc3C2=O)C(=O)c2cccc([N+](=O)[O-])c2)cc1,6,-3,-11,2,-7,101
COc1nnc(-c2ccc(N3CCCCC3)c(N)c2)c2ccccc12,nt,nt,nt,64*,nt,81
CC(C)(C)OC(=O)N[C@H](C(=O)OC(C)(C)C)c1ccc2ccccc2c1,nt,nt,nt,1,nt,nt
O=C1C[C@H]2[C@H](CO)[C@@H](OC(=O)c3ccc(-c4ccccc4)cc3)C[C@H]2O1,10,17,19,-1,72*,nt
COc1ccc(C)cc1NC(=O)CSc1nnc(COc2ccccc2)n1Cc1ccco1,28,7,18,5,35,97
CCOc1ccccc1NC(=O)Nc1cccc(S(N)(=O)=O)c1,9,5,1,48*,3,nt
CCOC(=O)c1sc(NC(=O)CSc2nc3ccccc3s2)c(C(=O)OCC)c1C,14,8,1,17,-6,111
Cc1c(NS(=O)(=O)c2cccs2)cccc1-c1nc2cccnc2s1,8,1,-4,4,-2,nt
Cc1cc(NC(=O)c2c([N+](=O)[O-])c(C)nn2C)no1,-8,-15,-3,70*,-5,94
Cc1nc(SCC(=O)Nc2nccs2)c(C#N)c(C)c1C,nt,nt,nt,64*,nt,nt
COc1ccccc1CCn1cnc2c3cc(C)ccc3n(C)c2c1=O,14,3,3,68*,-10,83
C/C(=N/NC(=O)c1cccs1)c1ccc(NC(=O)COc2ccc(Cl)cc2Cl)cc1,13,4,3,5,-16,95
Cc1ccc(C(=O)CSc2nnc(-c3c[nH]c4ccccc34)o2)cc1,-2,1,-3,7,-17,100
CCOC(=O)/C(=C\C=C1/Sc2ccccc2N1CC)C(C)=O,27,23,-2,53*,-5,90
COc1ccc2cc(C(=O)N3CCc4ccccc43)[nH]c2c1,nt,nt,nt,82*,nt,nt
COc1ccc(-c2csc(Nc3cc(C)ccn3)n2)cc1OC,nt,nt,nt,-3,nt,nt
O=C(COC(=O)Cc1c(F)cccc1Cl)NCc1ccc2c(c1)OCO2,nt,nt,nt,-1,nt,nt
C=C1CCC2[C@](C)(CO[C@@H]3O[C@H](CO)[C@@H](O)[C@H](O)[C@H]3O)CCC[C@@]2(C)[C@@H]1CCC1=CCOC1=O (stereo partly specified),nt,nt,nt,0,nt,nt
Cc1cc(-c2nc3cccnc3s2)ccc1NS(=O)(=O)c1ccc2c(c1)OCCO2,-16,-13,-16,48*,i,118
CC(/C=N/Nc1ncc(C)c(=O)[nH]1)=C\c1ccccc1,11,0,9,61*,4,91
CCCC(=O)N/N=C1\CS(=O)(=O)N(C)c2ccsc21,12,-44,3,6,-3,101
Cc1ccc(OCCCCn2ccnc2)c(Cl)c1,16,3,2,17,8,96
O=C(CN(c1cccc([N+](=O)[O-])c1)S(=O)(=O)c1ccccc1)N1CCCCC1,nt,nt,nt,-2,nt,nt
SMILES,FXIIa inh 1536,FXIa inh,Thrombin inh,AHR act,KLK5 inh,STAT3 activator
O=C(NCc1ccccc1)C1CCCN1S(=O)(=O)c1cccc2cccnc12 (stereo unspecified),1,-9,-9,3,46*,126
CCc1ccccc1NC(=O)c1nnn(CC(=O)Nc2cccc(C)c2)c1N,-2,-9,-10,11,43*,97
O=C(OCC(=O)N1CCc2ccccc2C1)c1c(F)cccc1Cl,nt,nt,nt,0,nt,nt
Cc1ccc(NC2=C/C(=N/S(=O)(=O)c3cccs3)c3ccccc3C2=O)cc1C,5,-4,-2,4,-11,106
COc1cc2c(cc1OC)C(C(=O)Nc1ccc(F)c(Cl)c1)CC(=O)N2 (stereo unspecified),nt,nt,nt,4,nt,nt
CC(C)(C)c1ccc(/C=N/NC(=S)Nc2cccnc2)cc1,25,30,7,34,28,92
Cc1cccc(C)c1C(=NCCN(C)C)c1ccccc1,nt,nt,nt,0,nt,nt
NNc1nc(-c2ccccc2)cc(-c2ccc(Br)cc2)n1,nt,nt,nt,69*,nt,nt
CC1Cc2ccccc2N1C(=O)COC(=O)CCc1nc2ccccc2c(=O)[nH]1 (stereo unspecified),4,-3,4,0,-7,104
O=C1N=C(N2CCOCC2)S/C1=C/c1ccc(-c2ccc(F)cc2)o1,4,0,-4,82*,-1,96
CCC(C)(C)c1ccc2c(c1)C(=O)c1ccccc1C2=O,8,5,-3,72*,-2,115
CC1CN(C(=O)c2ccc(COc3ccc(C(C)C)cc3)o2)CC(C)O1 (stereo unspecified),5,1,-8,23,-6,133*
Cn1c(N2CCN(C(c3ccccc3)c3ccccc3)CC2)nc2c1c(=O)[nH]c(=O)n2C,nt,nt,nt,2,nt,nt
CCOc1cc(C(=O)Nc2cccnc2)cc(OCC)c1OCC,nt,nt,nt,73*,nt,nt
COc1ccc(OCc2cc(C(=O)N3CCC(OC)CC3)no2)c2ccccc12,nt,nt,nt,51*,nt,nt
COn1c(-c2ccccc2)nc2ccc(Cl)cc21,-1,0,-2,4,2,92
O=C(NNC(=O)c1ccc2nonc2c1)Nc1ccc(Cl)cc1,0,21,-2,77*,1,nt
O=C(NCC(c1cccnc1)N1CCN(c2ccccc2F)CC1)c1cccc(Cl)c1 (stereo unspecified),-1,-9,-10,1,-30,89
O=S(=O)(Nc1cccc2ccccc12)c1ccccc1,1,3,-1,9,3,nt
O=C(c1ccccc1)C1C(c2ccccc2)C1[N+](=O)[O-] (stereo unspecified),10,-4,-1,2,4,nt
CC[C@H](C)Cc1cn([C@@H](CCCCNC(=O)OC(C)(C)C)C(=O)NCCCCCCCCCCC(=O)N2CCN(C(=O)OC(C)(C)C)CC2)nn1,nt,nt,nt,3,nt,nt
O=C(O)c1ccc(-c2sc(Nc3ccccc3)n[n+]2-c2ccccc2)cc1,nt,nt,nt,43,nt,nt
Brc1ccc(OCCCOc2cccc3cccnc23)cc1,nt,nt,nt,4,nt,nt
Clc1ccc(-c2cn3c(n2)-c2ccccc2C3)cc1Cl,13,3,-7,62*,-1,115
N#C/C(=C\c1ccc(OC(=O)c2ccc(Cl)s2)cc1)c1nc2ccccc2[nH]1,8,2,1,49*,9,98
SMILES,FXIIa inh 1536,FXIa inh,Thrombin inh,AHR act,KLK5 inh,STAT3 activator
O=C1CN(Cc2ccccc2)C(=NCc2ccco2)S1,44*,6,13,1,33,96
C/C(=N\Nc1cccc2cccnc12)c1ccc[nH]1,2,-4,-1,51*,-4,115
COc1cc(N)c(Cl)cc1C(=O)OCC(=O)NCC1CCCO1 (stereo unspecified),nt,nt,nt,6,nt,nt
Cc1ccc(N2CC(C(=O)N/N=C/c3cccc([N+](=O)[O-])c3)CC2=O)cc1 (stereo unspecified),17,5,104*,-1,33,92
Clc1ccccc1-c1nnc2sc(-c3cccs3)nn12,1,2,0,71*,0,110
CC(CC(=O)Nc1nnc(CC(C)(C)C)s1)c1ccccc1 (stereo unspecified),nt,nt,nt,1,nt,nt
